Only a sample is shown.
Apaf1 activ: activators of human Apaf-1 apoptosome | Apaf-1 apoptosome caspase-3 activation, DEVD-Rh110 fluorescence; active compounds read low | 0.31% of 330,000 active | O14727 | AID 489031 | activity change, negative = activation, % at 20 µM;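 active = activity change at or below -40% at 20 µM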
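Schedule: 30 min preincubation, 50 min reaction, room temperature / System: biochemical Apaf-1 apoptosome reconstitution / Medium: 20 mM HEPES pH 7.5 with CHAPS, BSA / Evaluation: Caspase-3 cleavage activity downstream of Apaf-1 activation / Detection: Caspase-3-released Rh110 fluorescence, 540 nm emission, 480 nm excitation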
Rh110 act interf: Rh110 signal interference in Apaf-1 activator counter-screen; Rh110 fluorescence interference, quenched caspase reaction, Ex480/Em540; 980 tested, under 10 active; fluorescence interference (activity change), % at 20 µM, hits read low; AID 504616; shares compounds with Apaf1 activ;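 active = mean activity change at or below -40% when tested at 20 µM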
Apaf-1 act conf: Apaf-1 (human) activation, single-dose confirmed; shares compounds with Apaf1 activ; reconstituted apoptosome caspase-3 activity, DEVD-Rh110 fluorescence; active compounds read low; activity change, negative = activation, % at 20 µM; 5% of 980 active; AID 504617;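 active = mean activity change at or below -40%, meaning activation of 40% or more, at 20 µM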
* = called active by the depositor; . = not tested or not shown.

SMILES	Apaf1 activ	Rh110 act interf	Apaf-1 act conf
CCN(Cc1ccccc1)S(=O)(=O)c1ccc(C(=O)N(CCCN(C)C)c2nc3cc(C)cc(C)c3s2)cc1	42	.	.
Cc1ccc2c(c1)c1ccc3c(c1n2C)C(=O)C=CC3=O	57	.	.
CC(=O)c1cccc(NC(=O)CSc2ccc(-c3ccco3)nn2)c1	45	.	.
CCOc1cccc(-c2cc(=O)[nH][nH]2)c1	44	.	.
CC1=NN(c2ccccc2)C(=O)/C1=C/c1ccc(-c2ccc(C)c(C(=O)O)c2)o1	68	.	.
CCC(=O)Nc1c(S(=O)(=O)c2ccc(C)cc2)c2nc3ccccc3nc2n1C(C)c1ccccc1 (stereo not given)	44	.	.
CCOc1ccc(-n2c(SCc3ccc([N+](=O)[O-])cc3)nnc2-c2ccc(OC)cc2)cc1	-304*	-4	18
C(=Nc1cccc2c(N=Cc3ccco3)cccc12)c1ccco1	92	.	.
C[C@H](CO)N1C[C@H](C)[C@@H](CN(C)Cc2ccc(Cl)c(Cl)c2)Oc2c(NC(=O)Cc3ccccc3)cccc2C1=O	44	.	.
Cc1cccc(NC(=O)CCNS(=O)(=O)c2cccc3nonc23)c1	-68*	-4	8
CCOC(=O)c1c(C)n(-c2ccc(C)cc2)c2c(C(C(C)=O)C(=O)O)c(Br)c(O)c(O)c12 (stereo not given)	50	.	.
CCCCc1cc(=O)oc2cc(OCC(=O)NCCN3CCOCC3)c(Cl)cc12	61	.	.
COc1ccccc1NC(=O)Nc1ccc(C(=O)N2CCCCC2)cc1	-80*	-1	13
COc1cc2c(C#N)c(N3CCCC3)nc(N)c2c(N)n1	84	.	.
O=C(CCC1N=C2c3ccccc3N=C(SCc3ccc(Cl)cc3)N2C1=O)NCc1ccco1 (stereo not given)	41	.	.
COc1ccc(C(=O)c2nccc3cc(OC)c(OC)cc23)cc1OC	84	.	.
C/C(=N/NC(=O)Cc1cc(=O)[nH][nH]1)c1ccc([N+](=O)[O-])cc1	55	.	.
CC(=O)Nc1ccc2c(c1)N(C(=O)CN(C)C)c1ccccc1CC2	43	.	.
CNC[C@H]1Oc2ccc(NC(=O)Nc3ccc(OC)cc3)cc2C(=O)N([C@@H](C)CO)C[C@H]1C	45	.	.
O=C1c2ccccc2-c2nnc(-c3ccc(O)cc3)cc21	91	.	.
Cc1oc2c(c1C(=O)O)C(=O)c1ccccc1C2=O	79	.	.
CCN1C(=O)C(C(=O)Nc2ccc(OC)cc2)C2CC1(C)Oc1ccccc12 (stereo not given)	-542*	9	12
Oc1c(Br)cc(Br)cc1C=Nc1cccnc1	79	.	.
COc1ccc(-n2c(C)cc(/C=N/Nc3nnc(C)n3N)c2C)cc1	53	.	.
COc1cc2c(cc1OC)C(c1ccc(-c3ccc(Cl)c(Cl)c3)o1)=NCC2	41	.	.
SMILES	Apaf1 activ	Rh110 act interf	Apaf-1 act conf
C#CCOCCOCCOCCNc1nc(N2CCOCC2)nc(N2CCN(C(=O)[C@H](CCCCN)n3cc(CN)nn3)CC2)n1	49	.	.
Cc1c(CCOC(=O)c2ccc(Cl)cc2Cl)sc[n+]1CC(=O)c1ccccc1	56	.	.
NC1=C(Br)C(=O)c2ccccc2C1=O	71	.	.
O=C(O)CCN1C(=O)/C(=C2\C(=O)N(Cc3ccccc3Cl)c3ccccc32)SC1=S	-121*	-1	-31
CC(C)c1ccc(NC(=O)C2CC(=O)N(C3CCCC3)C2)cc1 (stereo not given)	-96*	4	4
c1ccc(C[C@H]2CNCCN2CCCCC2CCCCC2)cc1	49	.	.
Nc1ccc(N(CCO)CCO)cc1	84	.	.
Cc1cccc(NC(=O)NC2CCCc3ccccc32)c1 (stereo not given)	-379*	1	0
CCOC(=O)c1c(C)oc2c1C(=O)c1ccccc1C2=O	69	.	.
COc1cc(/C=C/C(=O)OCC(=O)Nc2cc(C)c(C)cc2[N+](=O)[O-])ccc1O	-71*	-3	-27
CN(C)CCCN(C(=O)c1ccc(S(=O)(=O)N2CCCC2)cc1)c1nc2ccc(Br)cc2s1	53	.	.
CCN1/C(=C/c2ccc3ccccc3[n+]2CC)C=Cc2ccccc21	41	.	.
COC(=O)CCC(=O)OC1(C)C(=O)C2=CN(CCc3ccccn3)C(c3ccc(OC)cc3)=CC2=C(Br)C1=O (stereo not given)	73	.	.
COCc1ccc(CN2CCC(C(=O)Nc3cccc(-c4cccc(Cl)c4)c3)CC2)o1	49	.	.
Cc1ccc(C2(c3noc(CN(C)CC4CCCCO4)n3)CCCC2)cc1 (stereo not given)	-413*	19	18
COc1cccc(C(c2c(C)[nH]n(-c3ccccc3)c2=O)c2c(C)[nH]n(-c3ccccc3)c2=O)c1OC	97	.	.
C#CCOCCOCCOCCNc1nc(N2CCN(C(=O)CCCCCCCCCCNC(=O)[C@H](CCCN=C(N)N)n3cc(C[C@@H](C)CC)nn3)CC2)nc(N2CCN(C(=O)CCCCCCCCCCNC(=O)[C@@H]([C@H](C)CC)n3cc(CCCCCN)nn3)CC2)n1	80	.	.
CC[C@]12c3[nH]c4ccc(OC)cc4c3CCN1C(=O)C(CC(=O)NC/C=C(\C)CCC=C(C)C)C[C@@H]2C(=O)N1CCN(C(=O)c2ccco2)CC1 (stereo not given in full)	40	.	.
CC1(C)C(C(=O)OCC(Cl)(Cl)Cl)N2C(=O)C(NC(=O)Cc3ccccc3)C2S1=O (stereo not given)	-85*	0	12
O=C1CC(N2CCOCC2)=NN1c1ccc([N+](=O)[O-])cc1	94	.	.
CN(C)CCCN1c2ccccc2Sc2ccc(C(F)(F)F)cc21	43	.	.
COc1cc(C)c(NC(=O)COc2ccc3c(c2)CCC3)cc1OC	-284*	15	14
O=C(CSc1ccc2c(c1)OCCO2)Nc1ccc2c(c1)OCO2	-578*	10	11
COc1cccc2c3c(c(=O)[nH]c12)CCC(C)(C)O3	-63*	-9	10
CCOc1cc2[nH]c(=O)n(CCCCC(=O)NCc3ccco3)c(=O)c2cc1OCC	-190*	-2	8
SMILES	Apaf1 activ	Rh110 act interf	Apaf-1 act conf
C#CCOCCOCCOCCNc1nc(N2CCN(C(=O)CCCCCCCCCCNC(=O)Cn3cc(CCCCCN)nn3)CC2)nc(N2CCN(C(=O)CCCCCCCCCCNC(=O)[C@H](CO)n3cc(CCCCCN)nn3)CC2)n1	63	.	.
CCCN(C(=O)COC(=O)C12CCC(=O)N1c1ccccc1S2)c1c(N)n(Cc2ccccc2)c(=O)[nH]c1=O (stereo not given)	-50*	4	14
C#CCOCCOCCOCCNc1nc(N2CCN(C(=O)CCCCCCCCCCNC(=O)[C@H](CCCCN)n3cc(CCO)nn3)CC2)nc(N2CCN(C(=O)CCCCCCCCCCNC(=O)[C@H](CCCN=C(N)N)n3cc(C[C@@H](C)CC)nn3)CC2)n1	78	.	.
Cc1noc(C)c1C(=O)OC(C(=O)NC1CCCC1)c1ccc(F)cc1 (stereo not given)	-52*	7	5
COc1cc(OC)cc(C(=O)NCC(=O)OCC(=O)c2ccc3c(c2)-c2ccccc2C3)c1	-65*	-7	18
CCN1CCN(CCCNC(=O)c2ccc(/C=C3/Oc4ccccc4N(Cc4cccc(C)c4)C3=O)cc2)CC1	47	.	.
CC1CN(CCC(=O)Nc2ccc3c(c2)CCC3)CC(C)O1 (stereo not given)	-85*	10	16
CN(C)CCN(C(=O)c1cccc2ccccc12)c1nc2cc3c(cc2s1)OCO3	52	.	.
O=C(c1ccc(OCCN2CCCCC2)cc1)c1c(-c2ccc(O)cc2)sc2cc(O)ccc12	47	.	.
COc1ccc(-c2oc3ncnc(NCCN4CCOCC4)c3c2-c2ccc(OC)cc2)cc1	42	.	.
COc1ccc(C[C@H]2CN3C(=NC[C@H]3Cc3ccccc3)N2CCNC(=O)c2ccc(C)c(Br)c2)cc1	43	.	.
O=C(Cn1cc(S(=O)(=O)Cc2ccccc2)c2ccccc21)N1CCOCC1	-233*	6	4
COc1cc(NC2CCCCC2O)c2nc(-c3ccc(Cl)cc3)ccc2c1 (stereo not given)	55	.	.
CCN1CCN(c2ccc(NC(=O)c3cc4ccccc4cc3OC)cc2C)CC1	51	.	.
CCOC(=O)c1c(-c2ccc(OC)cc2)oc2cc(Br)c(O)cc12	-62*	-1	-28

High-throughput results deposited in PubChem by Sanford-Burnham Center for Chemical Genomics.
